{
  "source": "paper PMC7894042",
  "about": "(ACS chemical neuroscience, 2020)",
  "key": {"[1]": {"assay": "Fluorophore characterization: emission spectra in solvents", "type": "physicochemical", "conditions": "fluorometer", "procedure,_shortened": "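JP-N3 emission spectra were recorded in toluene, acetone, MeOH and H2O. Each spectrum was fitted with a single six-component split pseudo-Voigt curve to give a reference line shape.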"}, "Kv2.1 channels": {"target": "T1, Kv2.1 channels (Rattus norvegicus, UniProt P15387)", "T1 sequence (P15387 1-857)": "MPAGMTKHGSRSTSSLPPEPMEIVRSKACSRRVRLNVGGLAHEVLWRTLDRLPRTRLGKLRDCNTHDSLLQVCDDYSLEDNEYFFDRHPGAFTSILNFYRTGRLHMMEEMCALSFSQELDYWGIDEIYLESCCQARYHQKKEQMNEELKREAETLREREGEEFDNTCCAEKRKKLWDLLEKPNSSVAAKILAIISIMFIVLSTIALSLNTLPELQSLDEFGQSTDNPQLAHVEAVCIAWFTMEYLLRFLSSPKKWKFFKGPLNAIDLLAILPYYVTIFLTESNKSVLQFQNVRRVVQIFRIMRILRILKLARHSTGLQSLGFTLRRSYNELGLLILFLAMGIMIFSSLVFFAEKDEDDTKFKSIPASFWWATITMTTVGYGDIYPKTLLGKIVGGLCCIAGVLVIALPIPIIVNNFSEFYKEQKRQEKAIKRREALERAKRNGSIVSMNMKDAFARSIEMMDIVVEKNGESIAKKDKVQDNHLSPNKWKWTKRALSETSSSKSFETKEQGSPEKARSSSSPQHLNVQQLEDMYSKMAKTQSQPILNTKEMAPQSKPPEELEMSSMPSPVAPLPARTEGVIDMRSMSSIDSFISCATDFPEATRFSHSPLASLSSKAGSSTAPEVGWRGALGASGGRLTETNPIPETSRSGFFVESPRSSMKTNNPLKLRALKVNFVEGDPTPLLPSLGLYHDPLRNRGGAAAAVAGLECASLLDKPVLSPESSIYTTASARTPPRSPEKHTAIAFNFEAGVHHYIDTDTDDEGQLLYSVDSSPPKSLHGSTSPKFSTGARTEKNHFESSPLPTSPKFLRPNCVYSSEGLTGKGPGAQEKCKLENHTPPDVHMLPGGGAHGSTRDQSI", "conditions": "values for GxTX are from ref [23], cited from earlier work"}, "Kv2.1 closed state VSD": {"tested_on": "Kv2.1 closed state VSD", "conditions": "ref [22], cited from earlier work; for effect on channel opening / gating charge: Kv2.1"}, "mice": {"tested_on": "mice", "conditions": "injected into mice; no reference or experiment given; cited from earlier work"}},
  "note": "Like-named read-outs stand apart in the source and are kept apart here.",
  "data": [
    {"molecule": "[N-]=[N+]=NCc1cc(=O)cc2oc3c4c5c(cc3nc1-2)CCCN5CCC4", "note": "[JP-N3, 10-(azidomethyl)-julolidino-phenoxazinone]", "values": [
      {"measurement": "emission peak in MeOH", "setting": "[1]; 200 nM JP-N3, anhydrous MeOH", "result": 640, "unit": "nm"},
      {"measurement": "emission peak in hydrocarbon", "setting": "[1]; 200 nM JP-N3, anhydrous hydrocarbon solvent", "result": 609, "unit": "nm"}
    ]},
    {"molecule": "Met35Nle guangxitoxin-1E [GxTX]", "values": [
      {"measurement": "Kd", "setting": "Kv2.1 channels; 0 mV", "result": "1520 ± 810", "unit": "nM"},
      {"measurement": "koff", "setting": "Kv2.1 channels; 0 mV", "result": "38 ± 9 × 10^−3 s^−1"},
      {"measurement": "kon", "setting": "Kv2.1 channels; 0 mV", "result": "2.5 ± 1.2 × 10^−5 s^−1 nM^−1"},
      {"measurement": "Kd", "setting": "Kv2.1 channels; −100 mV", "result": "2.55 ± 1.01", "unit": "nM"},
      {"measurement": "koff", "setting": "Kv2.1 channels; −100 mV", "result": "0.84 ± 0.18 × 10^−3 s^−1"},
      {"measurement": "kon", "setting": "Kv2.1 channels; −100 mV", "result": "3.30 ± 1.10 × 10^−4 s^−1 nM^−1"},
      {"measurement": "effect on channel opening / gating charge", "setting": "Kv2.1 closed state VSD", "result": "inhibiting early, fast gating charge transitions"}
    ]},
    {"molecule": "guangxitoxin-1E (EGECGGFWWKCGSGKPACCPKYVCSPKWGLCNFPMP; UniProt P84835 1-36, looked up) [GxTX-1E]", "values": [
      {"measurement": "effect on channel opening / gating charge", "setting": "Kv2.1 closed state VSD", "result": "shifting channel opening to more depolarized potentials"},
      {"measurement": "affinity for Kv2.1 closed state VSD relative to its open state", "setting": "Kv2.1 closed state VSD", "result": 5400, "unit": "fold"},
      {"measurement": "toxicity", "setting": "mice", "result": "no toxicity up to 10 mg/kg"}
    ]}
  ]
}
